Measured values: ChEMBL document CHEMBL4732078 (Eur J Med Chem, 2021)
Calls of active or inactive are those of the source. The rule behind the calls is not given here.

Assays:
HCC1954 = assay: Antiproliferative activity against human HCC1954 cells assessed as reduction in cell viability after 72 hrs by sulforhodamine B assay; type: functional, cell-based; conditions: HCC1954, 72 h
Method in brief: (§1)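 SRB assay. Exponentially growing cells seeded at 3000–5000/well, compounds added serially diluted after 24 h, cultured 72 h. Cells fixed with 10% TCA, stained with SRB, dye dissolved in 10 mM Tris-HCl, absorbance read at 560 nm. Inhibition = (ODcontrol − ODtreated)/ODcontrol × 100%. IC50 is the mean of at least three independent tests.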

[1] = biological target: Phosphatidylinositol 4,5-bisphosphate 3-kinase catalytic subunit beta isoform (Homo sapiens) (UniProt P42338); assay: Inhibition of PI3Kbeta (unknown origin) transfected in human Rh30 cells assessed as reduction in AKT phosphorylation at Ser473 residue at 10XIC50 by western blot analysis; type: cell-based
Phosphatidylinositol 4,5-bisphosphate 3-kinase catalytic subunit beta isoform (Homo sapiens), sequence (P42338 whole entry, looked up, canonical isoform): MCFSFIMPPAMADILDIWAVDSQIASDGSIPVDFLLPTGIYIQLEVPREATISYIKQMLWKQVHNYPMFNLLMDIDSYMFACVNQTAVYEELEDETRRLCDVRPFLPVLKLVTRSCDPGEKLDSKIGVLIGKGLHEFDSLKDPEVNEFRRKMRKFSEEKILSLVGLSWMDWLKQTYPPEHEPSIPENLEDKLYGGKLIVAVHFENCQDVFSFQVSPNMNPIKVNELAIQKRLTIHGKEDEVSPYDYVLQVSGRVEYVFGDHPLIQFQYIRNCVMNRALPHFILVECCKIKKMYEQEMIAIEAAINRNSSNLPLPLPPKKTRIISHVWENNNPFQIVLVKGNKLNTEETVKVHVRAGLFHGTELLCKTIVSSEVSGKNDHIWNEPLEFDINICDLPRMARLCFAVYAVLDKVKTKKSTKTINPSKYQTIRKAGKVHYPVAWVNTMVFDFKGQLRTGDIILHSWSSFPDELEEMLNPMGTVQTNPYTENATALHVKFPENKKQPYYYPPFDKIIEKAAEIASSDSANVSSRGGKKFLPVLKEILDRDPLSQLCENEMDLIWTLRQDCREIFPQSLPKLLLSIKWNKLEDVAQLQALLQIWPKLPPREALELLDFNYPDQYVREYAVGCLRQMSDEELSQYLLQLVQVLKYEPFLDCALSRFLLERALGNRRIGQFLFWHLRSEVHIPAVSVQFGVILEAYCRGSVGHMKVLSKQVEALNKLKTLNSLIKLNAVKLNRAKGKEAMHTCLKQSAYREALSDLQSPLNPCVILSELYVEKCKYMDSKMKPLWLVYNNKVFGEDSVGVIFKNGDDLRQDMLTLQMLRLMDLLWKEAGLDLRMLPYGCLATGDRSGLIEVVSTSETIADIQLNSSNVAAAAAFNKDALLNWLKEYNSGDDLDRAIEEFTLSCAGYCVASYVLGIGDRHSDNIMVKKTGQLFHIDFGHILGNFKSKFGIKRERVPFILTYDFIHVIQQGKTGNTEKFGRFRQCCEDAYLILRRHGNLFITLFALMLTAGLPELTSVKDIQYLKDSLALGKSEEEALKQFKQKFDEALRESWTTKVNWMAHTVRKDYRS
Method in brief: (§2)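 Rh30 cells ectopically expressing membrane-anchored, N-terminally myristoylated, constitutively active p110α, β, γ or δ. Akt phosphorylation assessed by Western blot; lysates made in RIPA buffer, equal protein heated at 95 °C for 10 min in SDS loading buffer.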

SK-OV-3 [2] = assay: Antiproliferative activity against human SK-OV-3 cells assessed as reduction in cell viability after 72 hrs by sulforhodamine B assay; type: functional, cell-based; conditions: SK-OV-3, 72 h; method in brief: as §1
PC-3 = assay: Antiproliferative activity against human PC-3 cells assessed as reduction in cell viability after 72 hrs by sulforhodamine B assay; type: functional, cell-based; conditions: PC-3, 72 h; method in brief: as §1
[3] = Inhibition of human PI3Kgamma R459Q mutant using PIP2 as substrate in presence of ATP measured after 30 mins by HTRF assay
BT-474 = assay: Antiproliferative activity against human BT-474 cells assessed as reduction in cell viability after 72 hrs by sulforhodamine B assay; type: functional, cell-based; conditions: BT-474, 72 h; method in brief: as §1
[4] = biological target: Phosphatidylinositol 4,5-bisphosphate 3-kinase catalytic subunit alpha isoform (Homo sapiens, UniProt P42336); assay: Inhibition of PI3Kalpha in human Rh30 cells assessed as reduction in rhIGF1-stimulated AKT phosphorylation at Ser473 treated for 1 hr followed by incubation with IGF1 for 10 mins by western blot analysis; type: cell-based; conditions: dose 0.01-1 µM, time 70.0 min
Phosphatidylinositol 4,5-bisphosphate 3-kinase catalytic subunit alpha isoform, sequence (P42336 whole entry, canonical isoform): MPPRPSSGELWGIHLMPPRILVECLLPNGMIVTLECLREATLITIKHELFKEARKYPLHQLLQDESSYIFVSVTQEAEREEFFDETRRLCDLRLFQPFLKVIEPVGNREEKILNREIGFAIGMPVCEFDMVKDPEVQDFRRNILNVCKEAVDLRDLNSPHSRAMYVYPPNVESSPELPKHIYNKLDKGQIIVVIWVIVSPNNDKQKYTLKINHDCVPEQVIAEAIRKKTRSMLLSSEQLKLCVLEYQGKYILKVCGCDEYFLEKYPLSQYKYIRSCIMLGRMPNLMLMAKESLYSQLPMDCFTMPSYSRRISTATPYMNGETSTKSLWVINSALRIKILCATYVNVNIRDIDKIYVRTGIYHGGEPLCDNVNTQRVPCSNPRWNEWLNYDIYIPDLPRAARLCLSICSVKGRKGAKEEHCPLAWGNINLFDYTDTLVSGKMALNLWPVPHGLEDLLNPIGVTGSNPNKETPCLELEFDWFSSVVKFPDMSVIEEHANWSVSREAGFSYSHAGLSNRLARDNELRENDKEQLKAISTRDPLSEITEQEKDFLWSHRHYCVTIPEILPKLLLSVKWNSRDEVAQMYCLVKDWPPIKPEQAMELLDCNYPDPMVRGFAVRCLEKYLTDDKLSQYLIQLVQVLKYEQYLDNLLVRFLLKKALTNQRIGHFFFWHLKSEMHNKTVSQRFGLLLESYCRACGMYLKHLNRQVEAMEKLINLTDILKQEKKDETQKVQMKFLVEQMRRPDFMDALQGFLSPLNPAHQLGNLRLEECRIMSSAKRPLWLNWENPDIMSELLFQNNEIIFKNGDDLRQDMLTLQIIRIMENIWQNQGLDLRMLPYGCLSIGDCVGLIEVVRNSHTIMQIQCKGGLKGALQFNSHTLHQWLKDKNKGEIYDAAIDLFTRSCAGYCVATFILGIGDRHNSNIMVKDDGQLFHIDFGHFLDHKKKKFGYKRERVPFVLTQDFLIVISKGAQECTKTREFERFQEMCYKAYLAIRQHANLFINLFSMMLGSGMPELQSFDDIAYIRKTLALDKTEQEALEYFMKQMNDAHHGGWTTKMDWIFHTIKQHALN
Method in brief: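 U87MG or Rh30 cells held 24 h in serum-free medium, exposed to compound for 1 h, then stimulated with 50 ng/ml IGF-I for 10 min. Lysates blotted for Akt, pAkt T308 and pAkt S473.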

[5] = Metabolic stability in Beagle dog hepatocytes assessed as half life; type: ADME, cell-based, Canis lupus familiaris, Hepatocyte
ZR-75-1 = assay: Antiproliferative activity against human ZR-75-1 cells assessed as reduction in cell viability after 72 hrs by sulforhodamine B assay; type: functional, cell-based; conditions: ZR-75-1, 72 h; method in brief: as §1
[6] = Metabolic stability in mouse hepatocytes assessed as half life; type: ADME, cell-based, Hepatocyte
[7] = Metabolic stability in cynomolgus monkey hepatocytes assessed as half life; type: ADME, cell-based, Macaca fascicularis, Hepatocyte
Homo sapiens [8] = organism: Homo sapiens; assay: Selectivity index, ratio of IC50 for human PI3K p110delta/p85alpha to IC50 for human PI3Kalpha by HTRF assay
Method in brief: (§3)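 The PI3K isoforms were assayed with an HTRF kit. Each enzyme was incubated in assay buffer containing 10 μM PIP2, and the reaction was started with ATP and run 30 min at room temperature. Stop solution and detection mix were then added and light emission was read. IC50 values were averages of at least 3 separate determinations, and each index is the ratio of IC50 values.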

[9] = Metabolic stability in rat hepatocytes assessed as intrinsic clearance; type: ADME, cell-based, Hepatocyte; conditions: read-out: CLH
MDA-MB-231 = assay: Antiproliferative activity against human MDA-MB-231 cells assessed as reduction in cell viability after 72 hrs by sulforhodamine B assay; type: functional, cell-based; conditions: MDA-MB-231, 72 h; method in brief: as §1
[10] = system: RAF proto-oncogene serine/threonine-protein kinase (Homo sapiens), P04049 [Y340D,Y341D]; assay: Inhibition of human recombinant c-Raf Y340D/Y341D mutant (306 to end residues) using inactive MEK1 as substrate at 10 uM incubated for 40 mins in presence of [gamma33P-ATP] by radiometric scintillation counting analysis
RAF proto-oncogene serine/threonine-protein kinase (Homo sapiens), P04049 [Y340D,Y341D], sequence (P04049 whole entry Y340D/Y341D, canonical isoform): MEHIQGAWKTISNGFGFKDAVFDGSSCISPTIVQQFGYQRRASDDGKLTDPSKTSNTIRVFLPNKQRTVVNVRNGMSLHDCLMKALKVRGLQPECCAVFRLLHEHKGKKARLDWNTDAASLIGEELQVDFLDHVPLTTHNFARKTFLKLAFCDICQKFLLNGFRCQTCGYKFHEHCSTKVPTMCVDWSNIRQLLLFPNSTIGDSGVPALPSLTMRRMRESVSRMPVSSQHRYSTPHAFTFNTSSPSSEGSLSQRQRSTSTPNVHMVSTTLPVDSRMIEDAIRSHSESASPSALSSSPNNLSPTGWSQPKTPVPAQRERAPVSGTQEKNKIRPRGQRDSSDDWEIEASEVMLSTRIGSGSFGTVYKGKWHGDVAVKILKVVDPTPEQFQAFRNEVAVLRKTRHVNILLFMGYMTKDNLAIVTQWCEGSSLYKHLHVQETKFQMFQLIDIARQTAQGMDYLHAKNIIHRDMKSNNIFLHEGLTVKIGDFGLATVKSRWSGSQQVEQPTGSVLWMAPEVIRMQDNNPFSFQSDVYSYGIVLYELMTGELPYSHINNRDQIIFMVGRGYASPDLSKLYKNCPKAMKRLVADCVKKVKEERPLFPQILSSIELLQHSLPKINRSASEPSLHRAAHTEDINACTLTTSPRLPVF

[11] = biological target: CYP450 (isoform not stated) (Homo sapiens, UniProt P04798+P05177+P05181+P08684+P10632+P10635+P11509+P11712+P13584+P20813+P20815+P20853+P24462+P24903+P33260+P33261+P51589+P78329+P98187+Q02928+Q08477+Q16678+Q16696+Q5TCH4+Q6VVX0+Q7Z449+Q8TAV3+Q96SQ9+Q9HB55); assay: Inhibition of CYP450 (unknown origin); type: ADME, protein assay
[12] = Cmax in rat at 10 mg/kg, po; type: ADME, organism-based; design: route oral, dose 10 mg/kg; conditions: in vivo
Method in brief: (§4)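 Male rats given 10 mg/kg p.o.; Cmax and terminal half-life taken from the plasma concentration–time profile.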

[13] = biological target: Phosphatidylinositol 4,5-bisphosphate 3-kinase catalytic subunit delta isoform (Homo sapiens) (UniProt O00329); assay: Inhibition of PI3Kdelta (unknown origin) transfected in human Rh30 cells assessed as reduction in AKT phosphorylation at Ser473 residue at 10XIC50 by western blot analysis; type: cell-based; method in brief: as §2
Phosphatidylinositol 4,5-bisphosphate 3-kinase catalytic subunit delta isoform (Homo sapiens), sequence (O00329 whole entry, canonical isoform): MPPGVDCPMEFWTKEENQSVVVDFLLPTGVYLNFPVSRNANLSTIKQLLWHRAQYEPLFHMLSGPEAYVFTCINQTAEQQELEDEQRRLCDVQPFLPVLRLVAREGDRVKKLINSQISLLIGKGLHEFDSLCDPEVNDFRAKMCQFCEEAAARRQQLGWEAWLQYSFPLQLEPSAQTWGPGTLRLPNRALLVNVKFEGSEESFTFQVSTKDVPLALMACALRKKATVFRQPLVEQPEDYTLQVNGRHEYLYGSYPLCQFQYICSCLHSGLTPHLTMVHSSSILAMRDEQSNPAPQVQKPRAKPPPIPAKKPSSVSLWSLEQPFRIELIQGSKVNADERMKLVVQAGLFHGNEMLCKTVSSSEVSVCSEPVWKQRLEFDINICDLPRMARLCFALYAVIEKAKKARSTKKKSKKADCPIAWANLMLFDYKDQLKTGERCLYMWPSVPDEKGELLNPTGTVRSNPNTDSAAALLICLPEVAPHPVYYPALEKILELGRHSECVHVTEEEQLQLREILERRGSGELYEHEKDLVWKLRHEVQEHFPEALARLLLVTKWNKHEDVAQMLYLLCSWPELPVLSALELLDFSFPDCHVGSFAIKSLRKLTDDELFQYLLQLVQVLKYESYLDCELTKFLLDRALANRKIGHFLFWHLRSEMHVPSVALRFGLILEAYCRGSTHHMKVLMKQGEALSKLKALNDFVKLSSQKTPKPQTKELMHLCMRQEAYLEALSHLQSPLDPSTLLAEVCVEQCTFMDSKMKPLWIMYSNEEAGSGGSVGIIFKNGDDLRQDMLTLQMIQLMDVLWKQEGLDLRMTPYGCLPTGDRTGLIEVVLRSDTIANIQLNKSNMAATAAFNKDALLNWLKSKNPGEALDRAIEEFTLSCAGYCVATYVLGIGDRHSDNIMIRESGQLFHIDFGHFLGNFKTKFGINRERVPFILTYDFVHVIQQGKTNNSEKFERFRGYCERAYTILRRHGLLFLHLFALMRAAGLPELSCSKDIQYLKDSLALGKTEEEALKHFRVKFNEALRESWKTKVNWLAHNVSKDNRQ

[14] = Metabolic stability in mouse hepatocytes assessed as intrinsic clearance; type: ADME, cell-based, Hepatocyte; conditions: read-out: CLH
SK-BR-3 = assay: Antiproliferative activity against human SK-BR-3 cells assessed as reduction in cell viability after 72 hrs by sulforhodamine B assay; type: functional, cell-based; conditions: SK-BR-3, 72 h; method in brief: as §1
SK-OV-3 [15] = assay: Antitumor activity against human SK-OV-3 cells xenografted in BALB/cA nude mouse assessed as tumor growth at 5 mg/kg, po administered once a day for 21 days and measured twice per week; type: functional; conditions: dose 5 mg/kg/day; time 21 day
Method in brief: (§5)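 Female BALB/cA nude mice, 4–5 weeks old. SKOV-3 xenografts passaged once in vivo, then 1.5 mm³ fragments implanted s.c. in the right flank by trocar. At about 100 mm³ mice were randomized to vehicle or drug given orally once daily. Tumor size and body weight measured twice weekly; V = length × width²/2.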

[16] = Metabolic stability in Beagle dog hepatocytes assessed as intrinsic clearance; type: ADME, cell-based, Canis lupus familiaris, Hepatocyte; conditions: read-out: CLH
Homo sapiens [17] = organism: Homo sapiens; assay: Selectivity index, ratio of IC50 for human PI3Kgamma R459Q mutant to IC50 for human PI3Kalpha by HTRF assay; method in brief: as §3
[18] = Metabolic stability in rat hepatocytes assessed as half life; type: ADME, cell-based, Hepatocyte
SK-OV-3 [19] = assay: Antitumor activity against human SK-OV-3 cells xenografted in BALB/cA nude mouse assessed as tumor growth at 10 mg/kg, po administered once a day for 21 days and measured twice per week; type: functional; conditions: dose 10 mg/kg/day; time 21 day; method in brief: as §5
[20] = biological target: RAF proto-oncogene serine/threonine-protein kinase (Homo sapiens, UniProt P04049, Y340D/Y341D); assay: Inhibition of human recombinant c-Raf Y340D/Y341D mutant (306 to end residues) using inactive MEK1 as substrate incubated for 40 mins in presence of [gamma33P-ATP] by radiometric scintillation counting analysis
RAF proto-oncogene serine/threonine-protein kinase, sequence (P04049 whole entry Y340D/Y341D): as the sequence (P04049 whole entry Y340D/Y341D, canonical isoform) above

[21] = Inhibition of human PI3K p110alpha H1047R mutant/p85alpha using PIP2 as substrate incubated for 30 mins in presence of ATP by HTRF assay
[22] = Half life in rat at 10 mg/kg, po; type: ADME, organism-based; conditions: in vivo; method in brief: as §4
[23] = Metabolic stability in human hepatocytes assessed as intrinsic clearance; type: ADME, cell-based, Hepatocyte; conditions: read-out: CLH

For COC(=O)Nc1cc(C(F)(F)F)c(-c2nc(N3CCOCC3)c3cc(CN4CCN(S(C)(=O)=O)CC4)cn3n2)cn1 [RISOVALISIB], the IC50 (HCC1954) was under 1000 nM, the inhibition [1] was “Active” and the IC50 (SK-OV-3 [2]) was under 1000 nM. The IC50 (PC-3) was under 1000 nM, the IC50 [3] was 225 nM and the IC50 (BT-474) was under 1000 nM. The inhibition [4] was “Dose-dependent effect”, the half-life [5] was 1.46 h and the IC50 (ZR-75-1) was under 1000 nM. It also gave a half-life [6] of 1.56 h, a half-life [7] of 0.717 h and a Ratio IC50 (Homo sapiens [8]) of 13. It also gave a CLint scaled [9] of 16.9 mL/min/kg, an IC50 (MDA-MB-231) of under 1000 nM and an inhibition [10] of over 50%. For the same compound, the IC50 [11] was over 30000 nM, the Cmax [12] was 832 ng/mL and the inhibition [13] was “Active”. For the same compound, the CLint scaled [14] was 21.6 mL/min/kg, the IC50 (SK-BR-3) was under 1000 nM and the Activity (SK-OV-3 [15]) was 67.4%. For the same compound, the CLint scaled [16] was 39.5 mL/min/kg, the Ratio IC50 (Homo sapiens [17]) was 38 and the half-life [18] was 2.46 h. The Activity (SK-OV-3 [19]) was 48.1%, the IC50 [20] was 1000 nM and the IC50 [21] was 8.4 nM. The half-life [22] was 1.49 h and the CLint scaled [23] was 3.05 mL/min/kg.
